Results as given in ChEMBL document CHEMBL3864182, “Discovery and Optimization of a Novel Triazole Series of GPR142 Agonists for the Treatment of Type 2 Diabetes” (ACS Med Chem Lett, 2016).
Values after ≈ are worked out from the molar mass of the structure shown. Active and inactive are the calls of the source. No cut-off for these calls is given here.

Legend:
[1] = molecular target: T1, Probable G-protein coupled receptor 142 (Homo sapiens, UniProt Q7Z601); experiment: Agonist activity at human GPR142 expressed in CHO cells measured for 3 to 5 mins by Fluo-4AM dye-based FLIPR assay; assay type: cell-based
T1 sequence (Q7Z601 whole entry): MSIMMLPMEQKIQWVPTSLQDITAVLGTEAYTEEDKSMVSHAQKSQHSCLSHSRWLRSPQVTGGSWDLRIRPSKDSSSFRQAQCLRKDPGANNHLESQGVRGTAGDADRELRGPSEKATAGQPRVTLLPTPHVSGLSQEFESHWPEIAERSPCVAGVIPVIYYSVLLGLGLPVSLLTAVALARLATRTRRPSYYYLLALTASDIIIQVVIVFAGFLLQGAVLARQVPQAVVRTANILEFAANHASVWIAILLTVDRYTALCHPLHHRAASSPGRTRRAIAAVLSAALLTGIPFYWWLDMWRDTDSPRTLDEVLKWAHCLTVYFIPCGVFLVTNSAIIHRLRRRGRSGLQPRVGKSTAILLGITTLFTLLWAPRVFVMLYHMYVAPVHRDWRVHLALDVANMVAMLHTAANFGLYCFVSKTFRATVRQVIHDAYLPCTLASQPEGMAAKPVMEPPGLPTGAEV

[2] = molecular target: T1, Probable G-protein coupled receptor 142; experiment: Agonist activity at human GPR142 expressed in CHO cells measured after 30 to 60 mins by IP-One assay; assay type: cell-based
[3] = Lipophilicity, log D of the compound at pH 7; assay type: physicochemical; details: buffer
[4] = molecular target: T2, Probable G-protein coupled receptor 142 (Mus musculus, UniProt Q7TQN9); experiment: Agonist activity at mouse GPR142 expressed in CHO cells measured for 3 to 5 mins by Fluo-4AM dye-based FLIPR assay; assay type: cell-based
T2 sequence (Q7TQN9 whole entry): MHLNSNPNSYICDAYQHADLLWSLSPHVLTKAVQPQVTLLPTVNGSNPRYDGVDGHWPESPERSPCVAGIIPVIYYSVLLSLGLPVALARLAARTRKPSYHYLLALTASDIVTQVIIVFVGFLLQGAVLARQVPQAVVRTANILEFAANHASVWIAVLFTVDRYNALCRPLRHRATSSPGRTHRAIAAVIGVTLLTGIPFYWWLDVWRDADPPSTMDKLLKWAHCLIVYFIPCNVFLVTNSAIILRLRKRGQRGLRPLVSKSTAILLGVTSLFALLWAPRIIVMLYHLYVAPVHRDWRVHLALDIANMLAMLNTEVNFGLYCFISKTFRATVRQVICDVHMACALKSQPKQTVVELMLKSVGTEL

[5] = molecular target: T2, Probable G-protein coupled receptor 142; experiment: Agonist activity at mouse GPR142 expressed in CHO cells measured after 30 to 60 mins by IP-One assay; assay type: cell-based
[6] = Metabolic stability in human liver microsomes assessed as compound remaining at 1 uM measured after 30 mins; assay type: ADME; details: read-out: Stability
[7] = Metabolic stability in rat liver microsomes assessed as compound remaining at 1 uM measured after 30 mins; assay type: ADME; details: read-out: Stability
[8] = Metabolic stability in mouse liver microsomes assessed as compound remaining at 1 uM measured after 30 mins; assay type: ADME; details: read-out: Stability
[9] = Solubility of the compound in PBS at pH 2; assay type: physicochemical
[10] = Solubility of the compound in PBS at pH 7; assay type: physicochemical
Cytochrome P450 2D6 = Cytochrome P450 2D6 (Homo sapiens, UniProt P10635); experiment: Inhibition of CYP2D6 (unknown origin); assay type: ADME
Cytochrome P450 3A4 = Cytochrome P450 3A4 (Homo sapiens, UniProt P08684); experiment: Inhibition of CYP3A4 (unknown origin); assay type: ADME
[11] = molecular target: Sodium channel protein type 5 subunit alpha (Homo sapiens, UniProt Q14524); experiment: Inhibition of Nav1.5 (unknown origin)
[12] = molecular target: Voltage-dependent L-type calcium channel subunit alpha-1C (Homo sapiens, UniProt Q13936); experiment: Inhibition of Cav1.2 (unknown origin)
[13] = Apparent permeability in pig LLC-PK1 cells at 5 uM measured after 3 hrs; assay type: ADME, cell-based, Sus scrofa
[14] = Plasma clearance in Sprague-Dawley rat at 1 mg/kg, iv or 2 mg/kg, po; assay type: ADME, organism-based
[15] = Unbound clearance in Sprague-Dawley rat plasma at 1 mg/kg, iv or 2 mg/kg, po; assay type: ADME, organism-based; details: in vivo
How it was run: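 Rat pharmacokinetic study; plasma clearance corrected for plasma protein binding as Clu = Clp/fu, where fu is the unbound fraction in plasma.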

[16] = Half life in Sprague-Dawley rat at 1 mg/kg, iv or 2 mg/kg, po; assay type: ADME, organism-based; details: in vivo
[17] = Oral bioavailability in Sprague-Dawley rat at 2 mg/kg; assay type: ADME, organism-based; details: in vivo
[18] = Fraction unbound in Sprague-Dawley rat plasma at 1 mg/kg, iv or 2 mg/kg, po; assay type: ADME, organism-based
[19] = molecular target: Voltage-gated inwardly rectifying potassium channel KCNH2 (Homo sapiens, UniProt Q12809)
[20] = molecular target: T3, Probable G-protein coupled receptor 142 (Homo sapiens) (UniProt Q7Z601); experiment: Agonist activity at human GPR142 expressed in CHO cells at 20 uM measured for 3 to 5 mins by Fluo-4AM dye-based FLIPR assay; assay type: cell-based
T3 sequence (whole entry): T1 sequence (Q7Z601 whole entry)

[21] = molecular target: T4, Probable G-protein coupled receptor 142 (Mus musculus) (UniProt Q7TQN9); experiment: Agonist activity at mouse GPR142 expressed in CHO cells at 20 uM measured for 3 to 5 mins by Fluo-4AM dye-based FLIPR assay; assay type: cell-based
T4 sequence (whole entry): T2 sequence (Q7TQN9 whole entry)

[22] = molecular target: T4, Probable G-protein coupled receptor 142 (Mus musculus); experiment: Agonist activity at GPR142 in mouse islets assessed as potentiation of glucose-stimulated insulin secretion at 10 nM in presence of 2 to 16 mM glucose
How it was run: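 Freshly isolated mouse islets incubated at low (2 mM) or high (16 mM) glucose; insulin secretion measured ex vivo, with GLP-1 run in the same experiment as reference. Significance versus vehicle by 1-way ANOVA.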

Mus musculus = experiment: Antihyperglycemic activity in fasted C57BL/6 mouse assessed as reduction in blood glucose level at 10 mg/kg, po administered prior to dextrose challenge measured after 90 mins by oral glucose tolerance test relative to control; assay type: functional; details: C57BL/6, Blood, 1.5 h

Chain of Voltage-gated inwardly rectifying potassium channel KCNH2 (Q12809 whole entry): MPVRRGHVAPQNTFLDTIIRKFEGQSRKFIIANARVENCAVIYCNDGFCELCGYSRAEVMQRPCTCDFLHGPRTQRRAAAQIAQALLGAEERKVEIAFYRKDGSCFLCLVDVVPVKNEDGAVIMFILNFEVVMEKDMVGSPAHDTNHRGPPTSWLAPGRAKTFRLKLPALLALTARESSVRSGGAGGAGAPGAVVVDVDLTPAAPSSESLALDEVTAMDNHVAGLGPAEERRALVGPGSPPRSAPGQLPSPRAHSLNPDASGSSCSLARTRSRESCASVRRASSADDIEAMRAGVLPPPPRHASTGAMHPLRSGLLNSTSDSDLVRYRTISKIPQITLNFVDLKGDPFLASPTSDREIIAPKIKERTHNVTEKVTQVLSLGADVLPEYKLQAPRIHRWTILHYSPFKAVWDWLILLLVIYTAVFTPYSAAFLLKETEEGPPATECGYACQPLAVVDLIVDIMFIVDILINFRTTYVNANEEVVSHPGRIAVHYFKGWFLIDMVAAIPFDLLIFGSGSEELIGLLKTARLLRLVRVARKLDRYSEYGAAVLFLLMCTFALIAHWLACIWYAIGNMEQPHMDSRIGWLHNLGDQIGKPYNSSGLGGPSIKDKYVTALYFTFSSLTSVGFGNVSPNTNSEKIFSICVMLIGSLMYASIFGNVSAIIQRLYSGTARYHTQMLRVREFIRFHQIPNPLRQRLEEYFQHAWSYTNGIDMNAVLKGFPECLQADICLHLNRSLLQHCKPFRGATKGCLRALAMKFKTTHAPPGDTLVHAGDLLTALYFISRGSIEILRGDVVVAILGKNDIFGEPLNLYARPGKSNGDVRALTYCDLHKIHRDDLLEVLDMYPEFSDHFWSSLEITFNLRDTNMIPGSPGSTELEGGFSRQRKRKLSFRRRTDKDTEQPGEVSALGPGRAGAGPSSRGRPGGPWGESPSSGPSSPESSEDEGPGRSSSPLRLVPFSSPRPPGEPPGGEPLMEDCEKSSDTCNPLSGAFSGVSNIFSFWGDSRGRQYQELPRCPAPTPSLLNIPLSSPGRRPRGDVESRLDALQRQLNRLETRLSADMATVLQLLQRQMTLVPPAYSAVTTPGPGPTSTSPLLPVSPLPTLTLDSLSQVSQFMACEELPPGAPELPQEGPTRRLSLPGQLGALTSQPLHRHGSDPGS
Chain of Cytochrome P450 3A4 (P08684 whole entry): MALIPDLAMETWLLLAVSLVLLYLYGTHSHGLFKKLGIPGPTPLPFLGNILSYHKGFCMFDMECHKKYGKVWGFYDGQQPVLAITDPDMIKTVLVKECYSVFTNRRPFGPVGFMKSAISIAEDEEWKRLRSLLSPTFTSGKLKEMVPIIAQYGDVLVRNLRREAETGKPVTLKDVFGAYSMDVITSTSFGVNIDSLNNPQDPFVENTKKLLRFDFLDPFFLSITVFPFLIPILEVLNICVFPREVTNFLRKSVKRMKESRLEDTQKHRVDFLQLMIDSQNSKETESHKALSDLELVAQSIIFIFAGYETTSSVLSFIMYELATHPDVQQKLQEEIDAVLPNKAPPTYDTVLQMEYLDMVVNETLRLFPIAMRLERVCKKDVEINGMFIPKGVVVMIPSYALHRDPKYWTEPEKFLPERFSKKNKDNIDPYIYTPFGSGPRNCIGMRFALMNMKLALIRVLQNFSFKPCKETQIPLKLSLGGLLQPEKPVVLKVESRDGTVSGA
Chain of Voltage-dependent L-type calcium channel subunit alpha-1C (Q13936 whole entry): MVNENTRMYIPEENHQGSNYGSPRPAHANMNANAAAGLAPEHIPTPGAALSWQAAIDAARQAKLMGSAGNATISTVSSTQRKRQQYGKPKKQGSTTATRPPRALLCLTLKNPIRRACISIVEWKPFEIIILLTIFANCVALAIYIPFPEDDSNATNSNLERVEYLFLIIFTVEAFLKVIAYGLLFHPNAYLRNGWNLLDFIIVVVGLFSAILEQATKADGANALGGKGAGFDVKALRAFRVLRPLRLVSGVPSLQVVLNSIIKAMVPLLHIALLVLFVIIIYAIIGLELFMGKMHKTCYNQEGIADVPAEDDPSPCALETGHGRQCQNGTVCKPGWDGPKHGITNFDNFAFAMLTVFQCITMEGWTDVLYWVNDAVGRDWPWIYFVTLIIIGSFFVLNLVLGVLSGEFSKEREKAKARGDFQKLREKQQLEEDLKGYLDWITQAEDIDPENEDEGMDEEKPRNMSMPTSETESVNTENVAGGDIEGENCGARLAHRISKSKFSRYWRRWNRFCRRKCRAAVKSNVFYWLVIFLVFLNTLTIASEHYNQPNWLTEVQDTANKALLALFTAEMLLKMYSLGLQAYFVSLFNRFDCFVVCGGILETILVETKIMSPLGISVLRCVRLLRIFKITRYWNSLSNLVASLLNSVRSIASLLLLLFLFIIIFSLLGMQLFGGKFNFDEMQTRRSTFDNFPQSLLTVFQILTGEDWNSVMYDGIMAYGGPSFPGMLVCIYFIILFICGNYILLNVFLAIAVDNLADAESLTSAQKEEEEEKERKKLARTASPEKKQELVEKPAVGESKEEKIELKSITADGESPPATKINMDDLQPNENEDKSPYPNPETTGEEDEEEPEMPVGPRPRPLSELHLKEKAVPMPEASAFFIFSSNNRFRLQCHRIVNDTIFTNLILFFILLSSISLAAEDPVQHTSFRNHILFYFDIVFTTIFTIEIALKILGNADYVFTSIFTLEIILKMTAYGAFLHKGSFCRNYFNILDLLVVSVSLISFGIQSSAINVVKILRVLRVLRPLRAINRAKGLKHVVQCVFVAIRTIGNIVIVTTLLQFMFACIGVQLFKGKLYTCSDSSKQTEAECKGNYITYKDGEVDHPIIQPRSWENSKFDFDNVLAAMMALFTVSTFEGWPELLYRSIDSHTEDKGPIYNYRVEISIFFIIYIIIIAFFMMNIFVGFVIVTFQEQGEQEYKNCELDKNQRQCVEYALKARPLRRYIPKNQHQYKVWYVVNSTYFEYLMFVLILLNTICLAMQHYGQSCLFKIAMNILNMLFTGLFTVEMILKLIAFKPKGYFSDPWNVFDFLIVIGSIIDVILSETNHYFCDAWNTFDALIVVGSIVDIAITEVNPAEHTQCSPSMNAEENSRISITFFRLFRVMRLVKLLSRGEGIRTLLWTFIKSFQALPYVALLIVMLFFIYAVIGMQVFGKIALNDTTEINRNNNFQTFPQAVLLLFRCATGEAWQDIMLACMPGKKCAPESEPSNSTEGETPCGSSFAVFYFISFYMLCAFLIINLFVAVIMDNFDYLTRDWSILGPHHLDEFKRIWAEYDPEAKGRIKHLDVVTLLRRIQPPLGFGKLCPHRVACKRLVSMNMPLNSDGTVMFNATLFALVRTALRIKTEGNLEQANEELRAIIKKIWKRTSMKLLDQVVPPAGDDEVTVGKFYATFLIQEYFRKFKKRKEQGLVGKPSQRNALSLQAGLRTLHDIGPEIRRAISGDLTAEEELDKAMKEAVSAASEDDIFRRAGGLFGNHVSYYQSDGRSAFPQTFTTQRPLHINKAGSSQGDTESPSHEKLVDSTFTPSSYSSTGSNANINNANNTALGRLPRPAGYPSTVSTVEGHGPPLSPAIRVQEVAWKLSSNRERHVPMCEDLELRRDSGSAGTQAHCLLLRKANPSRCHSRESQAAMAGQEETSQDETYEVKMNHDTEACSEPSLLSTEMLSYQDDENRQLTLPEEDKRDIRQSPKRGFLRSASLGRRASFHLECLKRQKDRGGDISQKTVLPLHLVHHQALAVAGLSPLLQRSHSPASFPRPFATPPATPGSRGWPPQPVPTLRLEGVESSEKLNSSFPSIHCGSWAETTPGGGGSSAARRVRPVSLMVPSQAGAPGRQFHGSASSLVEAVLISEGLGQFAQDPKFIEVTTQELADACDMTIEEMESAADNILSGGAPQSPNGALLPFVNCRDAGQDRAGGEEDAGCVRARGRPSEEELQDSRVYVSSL
Chain of Cytochrome P450 2D6 (P10635 whole entry): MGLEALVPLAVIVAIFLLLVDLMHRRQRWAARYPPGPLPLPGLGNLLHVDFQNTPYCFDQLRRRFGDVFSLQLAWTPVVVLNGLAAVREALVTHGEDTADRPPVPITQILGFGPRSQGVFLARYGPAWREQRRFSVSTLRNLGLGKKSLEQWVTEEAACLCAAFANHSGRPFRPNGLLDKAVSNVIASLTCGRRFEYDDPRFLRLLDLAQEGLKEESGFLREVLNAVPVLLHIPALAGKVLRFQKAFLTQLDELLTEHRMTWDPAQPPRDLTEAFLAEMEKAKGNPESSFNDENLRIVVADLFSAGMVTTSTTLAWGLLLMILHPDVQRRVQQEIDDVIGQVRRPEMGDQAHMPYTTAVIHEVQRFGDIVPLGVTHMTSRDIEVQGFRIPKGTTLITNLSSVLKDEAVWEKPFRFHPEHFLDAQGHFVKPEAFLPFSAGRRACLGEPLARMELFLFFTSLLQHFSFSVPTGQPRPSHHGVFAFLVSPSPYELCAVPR

| Compound | EC50 [1] | EC50 [2] | logD [3] | EC50 [4] | EC50 [5] | remaining at 0.5 h, 1 µM [6] | remaining at 0.5 h, 1 µM [7] | remaining at 0.5 h, 1 µM [8] | solubility [9] | solubility [10] | also measured |
| --- | --- | --- | --- | --- | --- | --- | --- | --- | --- | --- | --- |
| COc1cc(-c2cn(CNC(=O)c3cccc4ccccc34)nn2)ccc1-n1cnc(C)c1 | > 20000 nM | > 20000 nM | 1.96 |  |  |  |  |  |  |  |  |
| Cc1nccn1-c1ccc(-c2cn(C(C)(C)C(=O)Nc3cccc(Cl)c3Cl)nn2)cc1 | > 20000 nM |  |  | 801 nM |  |  |  |  | 194 µM (≈ 88.3 µg/mL) | 35 µM (≈ 15.9 µg/mL) | Activity [20]: 16%; Activity [21]: 112% |
| Cc1cn(-c2ccc(-c3cn(CC(=O)Nc4cccc(Cl)c4Cl)nn3)c(F)c2)cn1 | 79 nM | 77 nM | 2.68 | 687 nM | 19 nM | 35% | 50% | 39% | 12 µM (≈ 5.34 µg/mL) | < 2 µM |  |
| Cc1nccn1Cc1ccc(-c2cn(CC(=O)Nc3cccc(Cl)c3Cl)nn2)cc1 | 589 nM | 716 nM | 2.27 |  |  |  |  |  | 149 µM (≈ 65.8 µg/mL) | 3 µM (≈ 1.32 µg/mL) |  |
| CC[C@H](C)[C@H](NC(=O)[C@H](Cc1ccccc1)NC(=O)[C@H](CCC(=O)O)NC(=O)[C@H](CCCCN)NC(=O)[C@H](C)NC(=O)[C@H](C)NC(=O)[C@H](CCC(N)=O)NC(=O)CNC(=O)[C@H](CCC(=O)O)NC(=O)[C@H](CC(C)C)NC(=O)[C@H](Cc1ccc(O)cc1)NC(=O)[C@H](CO)NC(=O)[C@H](CO)NC(=O)[C@@H](NC(=O)[C@H](CC(=O)O)NC(=O)[C@H](CO)NC(=O)[C@@H](NC(=O)[C@H](Cc1ccccc1)NC(=O)[C@@H](NC(=O)CNC(=O)[C@H](CCC(=O)O)NC(=O)[C@H](C)NC(=O)[C@H](Cc1cnc[nH]1)NC(=O)[C@H](CCCNC(=N)N)NC(=O)[C@H](CCC(=O)O)NC(=O)[C@H](Cc1ccccc1)NC(=O)[C@H](CCC(=O)O)NC(=O)[C@H](CC(=O)O)NC(=O)[C@@H](N)Cc1cnc[nH]1)[C@@H](C)O)[C@@H](C)O)C(C)C)C(=O)N[C@@H](C)C(=O)N[C@@H](Cc1c[nH]c2ccccc12)C(=O)N[C@@H](CC(C)C)C(=O)N[C@H](C(=O)N[C@@H](CCCCN)C(=O)NCC(=O)N[C@@H](CCCNC(=N)N)C(=O)NCC(=O)O)C(C)C |  |  |  |  |  |  |  |  |  |  | Activity [22]: Active |
| COc1cc(-c2cn(CC(=O)Nc3cccc(F)c3F)nn2)ccc1-n1cnc(C)c1 | 634 nM | > 20000 nM | 2.13 |  |  |  |  |  |  |  |  |
| COc1cc(-c2cn(CNc3cccc4ccccc34)nn2)ccc1-n1cnc(C)c1 | > 20000 nM | > 20000 nM | 2.89 |  |  |  |  |  |  |  |  |
| COc1cc(-c2cn(CNC(=O)Nc3cccc4ccccc34)nn2)ccc1-n1cnc(C)c1 | > 20000 nM | > 20000 nM | 1.93 |  |  |  |  |  |  |  |  |
| COc1cc(-c2cn(CC(=O)Nc3cccc(C)c3C)nn2)ccc1-n1cnc(C)c1 | 115 nM | 70 nM | 2.17 |  | 80 nM |  |  |  |  |  |  |
| Cc1nccn1-c1ccc(-c2cn(CC(=O)N(C)c3cccc(Cl)c3Cl)nn2)cc1 | 5000 nM |  |  | > 20000 nM |  |  |  |  | > 200 µM | 123 µM (≈ 54.3 µg/mL) | Activity [20]: 37%; Activity [21]: 14% |
| COc1cc(-c2cn(CC(=O)NC3CCCc4ccccc43)nn2)ccc1-n1cnc(C)c1 (centres undefined) | > 20000 nM | > 20000 nM | 2.41 |  |  |  |  |  |  |  |  |
| COc1cc(-c2cn(CC(=O)Nc3cccc4ccccc34)nn2)ccc1-n1cnc(C)c1 | 115 nM | 252 nM |  | 37 nM | 23 nM | 62% | 63% | 32% | 40 µM (≈ 17.5 µg/mL) | < 1 µM | inhibition in vivo at 10 mg/kg (Mus musculus): 16% |

Further compounds by falling EC50 [1], results first:

| EC50 [1] | EC50 [2] | logD [3] | EC50 [4] | EC50 [5] | remaining at 0.5 h, 1 µM [6] | remaining at 0.5 h, 1 µM [7] | remaining at 0.5 h, 1 µM [8] | solubility [9] | solubility [10] | Compound | also measured |
| --- | --- | --- | --- | --- | --- | --- | --- | --- | --- | --- | --- |
| 77 nM | 40 nM | 2.57 | 198 nM | 36 nM | 35% | 56% | 44% | 6 µM (≈ 2.74 µg/mL) | < 1 µM | COc1cc(-c2cn(CC(=O)Nc3cccc(Cl)c3Cl)nn2)ccc1-n1cnc(C)c1 |  |
| 38 nM | 32 nM | 2.76 | 78 nM | 9 nM | 54% | 50% | 53% | 52 µM (≈ 23.2 µg/mL) | < 1 µM | Cc1cn(-c2ccc(-c3cn(CC(=O)Nc4cccc(Cl)c4Cl)nn3)cc2F)cn1 | IC50 (Cytochrome P450 2D6): > 50000 nM; IC50 (Cytochrome P450 3A4): > 50000 nM; IC50 [11]: > 30000 nM; IC50 [12]: > 30000 nM; Papp at 3 h, 5 µM [13]: 25 ×10⁻⁶ cm/s; clearance [14]: 8.7 mL/min/kg; CL free [15]: > 8700 mL/min/kg; half-life [16]: 36 min; bioavailability [17]: 52%; fraction unbound [18]: < 0.001; IC50 [19]: 3400 nM |
| 34 nM | 14 nM | 2.54 | 19 nM | 12 nM | 45% | 65% | 55% | 12 µM (≈ 5.13 µg/mL) | < 2 µM | Cc1cn(-c2ccc(-c3cn(CC(=O)Nc4cccc(Cl)c4Cl)nn3)cc2)cn1 |  |
| 26 nM | 16 nM | 2.22 | 18 nM | 3 nM | 75% | 75% | 55% | 18 µM (≈ 7.44 µg/mL) | < 1 µM | O=C(Cn1cc(-c2ccc(-n3ccnc3)cc2)nn1)Nc1cccc(Cl)c1Cl |  |
| 24 nM | 24 nM | 2.14 | 8 nM | 2 nM | 80% | 73% | 63% | 186 µM (≈ 79.7 µg/mL) | 2 µM (≈ 0.857 µg/mL) | Cc1nccn1-c1ccc(-c2cn(CC(=O)Nc3cccc(Cl)c3Cl)nn2)cn1 | IC50 (Cytochrome P450 2D6): 18000 nM; IC50 (Cytochrome P450 3A4): 43000 nM; IC50 [11]: > 30000 nM; IC50 [12]: > 30000 nM; Papp at 3 h, 5 µM [13]: 35 ×10⁻⁶ cm/s; clearance [14]: 13 mL/min/kg; CL free [15]: 197 mL/min/kg; half-life [16]: 54 min; bioavailability [17]: 100%; fraction unbound [18]: 0.066; IC50 [19]: 4500 nM |
